The source made the active and inactive calls. The calls are words filed in the database; no cut-off is given here.

A short description of series [1]: (§1) Growth inhibition of human HT-29 cells after 72 hrs by MTT assay. It is filed as functional, cell-based. The following applies: HT-29, 72 h.
For a further series, the system named is HT-29. The description is as §1. It is filed as functional, cell-based.
A short description of series [2]: (§2) Growth inhibition of human HCT116 cells after 72 hrs by MTT assay. The following applies: HCT-116, 72 h. In kind it is functional, cell-based.
A further series deals with HCT-116. The description is as §2. It is filed as functional, cell-based.
Series [3] can be described thus: (§3) Growth inhibition of human 518A2 cells after 72 hrs by MTT assay. The note with it: 518A2, 72 h. In kind it is functional, cell-based.
Series [4] concerns 518A2. Described as §3. It is filed as functional, cell-based.
The nature of series [5]: (§4) Growth inhibition of human MCF7/Topo cells after 72 hrs by MTT assay. In kind it is functional, cell-based.
In the next series the test system is MCF7/Topo. The series is described as §4. It is filed as functional, cell-based.
A short description of series [6]: (§5) Growth inhibition of human PANC1 cells after 72 hrs by MTT assay. It is filed as functional, cell-based. The note with it: PANC-1, 72 h.
The subject of the next series is PANC-1. The description is as §5. It is filed as functional, cell-based.
Series [7] is described as follows: (§6) Growth inhibition of human KB-V1/Vbl cells after 72 hrs by MTT assay. In kind it is functional.
For another series, the system named is KB-V1/Vbl. The series is described as §6. It is filed as functional.
A short description of series [8]: Cell cycle arrest in human HT-29 cells assessed as accumulation in G2/M phase at 15 uM after 24 hrs by propidium iodide staining based flow cytometry. It is filed as functional. The essentials: (§7)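 HT-29 colon carcinoma cells treated 24 h with 15 µM compound or DMSO (control); propidium iodide staining, flow cytometry for cell-cycle phase distribution and sub-G1 fraction. Means ± SD of three independent experiments.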

A short description of series [9]: Cell cycle arrest in human HT-29 cells assessed as decrease in G1 phase at 15 uM after 24 hrs by propidium iodide staining based flow cytometry. In kind it is functional. The essentials: as §7
The target of series [10] is T1, Broad substrate specificity ATP-binding cassette transporter ABCG2 (Homo sapiens, UniProt Q9UNQ0).
T1 sequence (Q9UNQ0 whole entry): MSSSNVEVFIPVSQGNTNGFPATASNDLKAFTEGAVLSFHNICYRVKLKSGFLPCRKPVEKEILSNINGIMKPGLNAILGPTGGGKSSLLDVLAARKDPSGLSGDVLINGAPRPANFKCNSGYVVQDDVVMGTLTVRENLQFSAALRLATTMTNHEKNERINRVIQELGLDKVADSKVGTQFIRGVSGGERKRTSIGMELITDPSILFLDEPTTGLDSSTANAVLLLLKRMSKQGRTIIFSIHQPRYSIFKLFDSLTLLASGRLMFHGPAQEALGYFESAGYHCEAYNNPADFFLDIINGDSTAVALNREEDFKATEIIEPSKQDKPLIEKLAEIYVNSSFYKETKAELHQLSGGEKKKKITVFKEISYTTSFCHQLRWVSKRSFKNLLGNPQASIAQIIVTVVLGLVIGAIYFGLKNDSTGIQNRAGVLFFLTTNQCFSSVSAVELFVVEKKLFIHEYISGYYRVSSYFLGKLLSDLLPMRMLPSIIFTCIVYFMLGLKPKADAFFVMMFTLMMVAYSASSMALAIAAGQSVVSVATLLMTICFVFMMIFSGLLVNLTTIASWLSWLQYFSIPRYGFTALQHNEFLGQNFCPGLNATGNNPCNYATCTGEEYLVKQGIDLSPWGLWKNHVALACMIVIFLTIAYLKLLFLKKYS
Description: Inhibition of BCRP in human MCF7/Topo cells assessed as mitoxantrone accumulation preincubated for 10 mins followed by mitoxantrone addition measured after 30 mins by fluorescence assay. In kind it is cell-based. The essentials: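 MCF-7/Topo breast cancer cells (BCRP-overexpressing) exposed to compounds at 0–100 µM, or fumitremorgin C 0.1–100 µM as reference inhibitor, for 30 min with mitoxantrone as fluorescent BCRP substrate. Mitoxantrone fluorescence taken as measure of inhibition; IC50 from dose–response curves; mean ± SD of three independent experiments.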

For series [11], the target named is ATP-dependent translocase ABCB1 (Homo sapiens, UniProt P08183). Description: Inhibition of P-gp in human KB-V1/Vbl cells assessed as calcein-AM accumulation preincubated for 15 mins followed by calcein-AM addition measured after 15 mins by fluorescence assay. In kind it is cell-based.
Chain of ATP-dependent translocase ABCB1 (P08183 whole entry): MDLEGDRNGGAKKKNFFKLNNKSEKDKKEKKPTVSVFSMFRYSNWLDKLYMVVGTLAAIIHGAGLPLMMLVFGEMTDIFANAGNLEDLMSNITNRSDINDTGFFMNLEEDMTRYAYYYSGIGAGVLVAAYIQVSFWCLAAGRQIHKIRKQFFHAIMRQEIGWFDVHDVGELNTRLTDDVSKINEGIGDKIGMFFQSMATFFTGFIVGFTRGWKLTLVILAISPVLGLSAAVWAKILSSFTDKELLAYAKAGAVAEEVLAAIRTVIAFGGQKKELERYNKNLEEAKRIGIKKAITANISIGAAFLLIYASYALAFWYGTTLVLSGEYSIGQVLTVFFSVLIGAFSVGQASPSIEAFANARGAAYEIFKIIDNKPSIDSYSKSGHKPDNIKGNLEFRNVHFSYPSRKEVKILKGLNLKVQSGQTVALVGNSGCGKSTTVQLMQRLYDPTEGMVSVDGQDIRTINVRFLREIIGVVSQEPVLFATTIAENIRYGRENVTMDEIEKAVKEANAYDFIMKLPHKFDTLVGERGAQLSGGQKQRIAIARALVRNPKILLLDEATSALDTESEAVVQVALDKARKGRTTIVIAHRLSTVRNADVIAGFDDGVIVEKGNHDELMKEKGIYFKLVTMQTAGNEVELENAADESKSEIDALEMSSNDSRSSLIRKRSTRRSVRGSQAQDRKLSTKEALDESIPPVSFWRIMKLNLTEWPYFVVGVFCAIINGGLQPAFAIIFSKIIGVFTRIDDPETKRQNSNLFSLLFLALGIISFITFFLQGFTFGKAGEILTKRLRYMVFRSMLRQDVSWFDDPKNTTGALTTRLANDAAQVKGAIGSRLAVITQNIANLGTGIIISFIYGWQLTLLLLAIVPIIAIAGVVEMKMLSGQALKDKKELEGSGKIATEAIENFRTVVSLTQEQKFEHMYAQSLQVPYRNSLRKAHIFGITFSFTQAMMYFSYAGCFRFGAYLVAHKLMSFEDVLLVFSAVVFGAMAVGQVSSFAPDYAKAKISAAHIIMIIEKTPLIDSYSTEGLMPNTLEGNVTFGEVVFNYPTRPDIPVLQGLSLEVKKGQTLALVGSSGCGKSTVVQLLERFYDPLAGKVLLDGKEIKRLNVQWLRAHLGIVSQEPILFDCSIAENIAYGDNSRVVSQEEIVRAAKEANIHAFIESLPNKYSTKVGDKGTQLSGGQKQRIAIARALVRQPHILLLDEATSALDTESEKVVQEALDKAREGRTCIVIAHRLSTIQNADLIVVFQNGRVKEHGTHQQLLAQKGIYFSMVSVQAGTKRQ
A further series deals with P-gp (ABCB1) (Homo sapiens, UniProt P08183). Description: Potency index, ratio of verapamil IC50 to compound IC50 for P-gp in human KB-V1/Vbl cells. In kind it is cell-based. The following applies: read-out: Ratio IC50.
Chain of P-gp (ABCB1) (P08183 whole entry, the tested form may be a part): as the sequence (P08183 whole entry) above
Series [12] deals with 518A2. Description: Induction of apoptosis in human 518A2 cells assessed as DNA fragmentation at 25 uM after 24 hrs by TUNEL based flow cytometry. In kind it is functional, cell-based. The essentials: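 518A2 melanoma cells treated 24 h; DNA fragmentation detected by TUNEL labelling and quantified by flow cytometry against untreated controls.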
Series [13] has as its system 518A2. The series can be described thus: Induction of apoptosis in human 518A2 cells assessed as DNA ladder formation at 50 uM after 24 hrs by ethidium bromide staining based agarose gel electrophoresis. It is filed as functional, cell-based.
The subject of series [14] is 518A2. The series can be described thus: Binding affinity to tubulin in human 518A2 cells assessed as effect on F-actin cytoskeleton by measuring increase in stress fibres at 10 uM after 24 hrs by phalloidin 488/DAPI staining based fluorescence microscopic analysis. In kind it is cell-based. The essentials:
(§8)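 518A2 melanoma cells treated 24 h at 10 µM or 5 µM; F-actin fluorescently stained and cytoskeletal organisation, including stress-fibre formation, compared with untreated controls by fluorescence microscopy.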

A further series is filed under the species Sus scrofa. Description: Inhibition of pig brain tubulin polymerization at 5 uM measured every 20 sec for 2 hrs by turbidimetric method.
For series [15], the system named is 518A2. The series can be described thus: Inhibition of tubulin polymerization in human 518A2 cells assessed as increase in detergent soluble tubulin heterodimers at 5 to 50 uM after 4 hrs by Western blot analysis. In kind it is cell-based. The essentials: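 518A2 melanoma cells treated 4 h with a range of concentrations; detergent-insoluble (polymeric tubulin) lysate fraction separated by centrifugation, run on SDS–PAGE, immunoblotted for alpha-tubulin (55 kDa); densitometry from at least two independent experiments (mean ± SD).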

Series [16] relates to 518A2. Description: Binding affinity to tubulin in human 518A2 cells assessed as effect on F-actin cytoskeleton by measuring increase in stress fibres at 5 uM after 24 hrs by phalloidin 488/DAPI staining based fluorescence microscopic analysis. In kind it is cell-based. The essentials:
as §8

As to `COc1cc(/C=C/C(=O)c2ccc3ccccc3c2)cc(OC)c1OC`, the IC50 in series [1] amounted to 28.1 µM; in series [2], 13.7 µM; in series [3], 22.9 µM; in series [5], 5.6 µM; in series [6] it was 13.3 µM; in series [7], 13.9 µM. Moreover, the 50% inhibitory concentration (IC50) in series [10] is 2.4 µM; in series [11] it was 13 µM. In addition, the “growth inhibition (GI)” value in the series with HT-29, in the series on HCT-116, in the series with 518A2 [4], in the series with MCF7/Topo, with PANC-1 and in the series with KB-V1/Vbl was “Dose-dependent effect” each time. The result (in [8]; in series [9]; with 518A2 [12]; with 518A2 [13]; with 518A2 [14]) was Active. Besides, the selectivity ratio at P-gp (ABCB1) was in the range of 4 to 5.

On to `COc1ccc2c3c([nH]c2c1)[C@H](C=C(C)C)N1C(=O)[C@@H]2CCCN2C(=O)[C@@H]1C3` [FUMITREMORGIN], for which the IC50 in series [10] amounted to 0.96 µM.

In the case of `COc1cc(C2CC(c3ccc4ccccc4c3)=NN2C(C)=O)cc(I)c1OC` (configuration not stated), the IC50 in [1] is 2.3 µM; in series [2] it was 1.6 µM; in [3], 3.8 µM; in [5], 2.5 µM; in series [6], 1.1 µM; in [7], 1.9 µM. In addition, the half-inhibitory concentration (IC50) in series [10] was 7.1 µM; in [11] it was 16.3 µM. The “growth inhibition (GI)” value in the series on HT-29, with HCT-116, with 518A2 [4], in the series with MCF7/Topo, with PANC-1 and in the series with KB-V1/Vbl was “Dose-dependent effect” each time. Besides, the outcome in series [8] and in series [9] was Active. Besides, on P-gp (ABCB1), the selectivity ratio was 4 to 5. Moreover, the inhibition entry in the series listed under Sus scrofa and with 518A2 [15] was “Active” throughout.

As for `COc1cc(/C=C/C(=O)c2ccc3ccccc3c2)cc(I)c1OC`, the IC50 in series [1] was found to be 13.3 µM; in [2], 14.4 µM; in series [3], 18.1 µM; in series [5], 1.3 µM; in series [6], 10.4 µM; in [7], 16.5 µM. Also, the half-maximal inhibitory concentration (IC50) is 7.8 µM in series [10] and greater than 500 µM in series [11]. Besides, the “growth inhibition (GI)” value in the series on HT-29, with HCT-116, in the series with 518A2 [4], in the series with MCF7/Topo, with PANC-1 and with KB-V1/Vbl was “Dose-dependent effect” in each case. For the same compound, the outcome in series [8] and in series [9] was Active. For the same compound, the inhibition result in the series filed under Sus scrofa and in the series with 518A2 [15] was “Active” throughout.

As for `COc1cc(C2CC(c3ccc4ccccc4c3)=NN2C(C)=O)cc(Br)c1OC` (configuration not stated), the IC50 in series [1] is 2.5 µM; in series [2], 2.7 µM; in series [3], 3.8 µM; in series [5] it was 2.6 µM; in [6], 1.5 µM; in [7], 2.2 µM. The IC50 in series [10] is 8.9 µM; in [11], 12.6 µM. The “growth inhibition (GI)” value in the series on HT-29, in the series with HCT-116, in the series with 518A2 [4], in the series on MCF7/Topo, with PANC-1 and in the series on KB-V1/Vbl was “Dose-dependent effect” each time. In addition, the outcome in series [8] and in series [9] was Active. Besides, the selectivity ratio at P-gp (ABCB1) was 4 to 5.

In the case of `COc1cc(/C=C/C(=O)c2ccc3ccccc3c2)cc(Br)c1OC`, the IC50 in [1] is 22.8 µM; in [2], 11.2 µM; in [3] it was 20.2 µM; in [5] it was 2.3 µM; in [6] it was 9.3 µM; in [7], 10.5 µM. The figures for the IC50 in series [10] and in [11] were 4.9 µM and greater than 500 µM, respectively. The “growth inhibition (GI)” value with HT-29, in the series with HCT-116, with 518A2 [4], in the series on MCF7/Topo, in the series on PANC-1 and in the series with KB-V1/Vbl was “Dose-dependent effect” in each case. Further, the result in series [8] and in [9] was Active.

In the case of `COc1cc(C2CC(c3ccc4ccccc4c3)=NN2C(C)=O)cc(Cl)c1OC` (configuration not stated), the IC50 in series [1] turned out to be 3.5 µM; in series [2], 3.8 µM; in [3] it was 4.6 µM; in series [5], 2.1 µM; in series [6], 3.1 µM; in series [7] it was 4.7 µM. Besides, the IC50 in series [10] was 7.4 µM; in [11], 12.1 µM. The “growth inhibition (GI)” value in the series with HT-29, in the series with HCT-116, in the series with 518A2 [4], in the series on MCF7/Topo, in the series on PANC-1 and in the series with KB-V1/Vbl was “Dose-dependent effect” each time. For the same compound, the result (in series [8]; in [9]; with 518A2 [16]) was Active. Besides, on P-gp (ABCB1), the selectivity ratio lay in the range of 4 to 5. The inhibition entry in the series filed under Sus scrofa and in the series on 518A2 [15] was “Active” throughout.

As to `COc1cc(/C=C/C(=O)c2ccc3ccccc3c2)cc(Cl)c1OC`, the IC50 in series [1] amounted to 23.9 µM; in series [2] it was 12.9 µM; in series [3], 16.4 µM; in [5], 1.5 µM; in series [6], 10.3 µM; in series [7] it was 13.1 µM. The IC50 in series [10] is 8.7 µM; in [11] it was greater than 500 µM. Further, the “growth inhibition (GI)” value with HT-29, with HCT-116, in the series with 518A2 [4], in the series with MCF7/Topo, in the series with PANC-1 and in the series with KB-V1/Vbl was “Dose-dependent effect” each time. In addition, the outcome (in series [8]; in series [9]; with 518A2 [12]; in the series on 518A2 [13]; in the series on 518A2 [14]) was Active. Also, the inhibition entry in the series filed under Sus scrofa and in the series on 518A2 [15] was “Active” each time.

These data come from ChEMBL document CHEMBL3856286, “Halogenated naphthochalcones and structurally related naphthopyrazolines with antitumor activity” (Bioorg Med Chem Lett, 2016).
